Entries after “also recorded” stand apart in the source; their conditions may differ. No end group written: not given here.
T1: recombinant hexa-His-tagged LSD2 (human, UniProt Q8NB78 1-822)
T1 sequence (looked up): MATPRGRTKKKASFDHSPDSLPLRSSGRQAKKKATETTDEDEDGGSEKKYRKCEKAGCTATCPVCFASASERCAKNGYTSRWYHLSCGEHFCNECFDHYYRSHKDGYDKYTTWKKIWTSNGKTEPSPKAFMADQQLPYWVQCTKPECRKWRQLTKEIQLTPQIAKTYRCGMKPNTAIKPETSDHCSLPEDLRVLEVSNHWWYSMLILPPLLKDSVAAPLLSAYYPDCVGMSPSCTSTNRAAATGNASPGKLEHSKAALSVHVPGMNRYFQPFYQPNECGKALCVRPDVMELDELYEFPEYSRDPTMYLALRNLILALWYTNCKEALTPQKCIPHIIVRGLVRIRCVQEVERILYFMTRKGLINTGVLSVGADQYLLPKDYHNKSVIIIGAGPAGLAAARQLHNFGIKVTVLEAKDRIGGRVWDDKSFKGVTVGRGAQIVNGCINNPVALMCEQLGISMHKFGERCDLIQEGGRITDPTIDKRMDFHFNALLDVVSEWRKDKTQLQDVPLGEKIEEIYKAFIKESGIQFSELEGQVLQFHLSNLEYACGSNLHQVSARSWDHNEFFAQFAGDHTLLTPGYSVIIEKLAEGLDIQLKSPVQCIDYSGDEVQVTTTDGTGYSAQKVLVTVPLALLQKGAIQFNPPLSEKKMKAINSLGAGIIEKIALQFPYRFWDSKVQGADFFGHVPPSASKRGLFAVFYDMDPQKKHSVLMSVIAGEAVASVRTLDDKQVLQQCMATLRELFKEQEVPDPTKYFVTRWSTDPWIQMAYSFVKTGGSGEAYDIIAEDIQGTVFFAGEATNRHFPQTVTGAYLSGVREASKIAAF

T2: LSD2 (Homo sapiens, UniProt Q8NB78)
T2 sequence (Q8NB78 1-822): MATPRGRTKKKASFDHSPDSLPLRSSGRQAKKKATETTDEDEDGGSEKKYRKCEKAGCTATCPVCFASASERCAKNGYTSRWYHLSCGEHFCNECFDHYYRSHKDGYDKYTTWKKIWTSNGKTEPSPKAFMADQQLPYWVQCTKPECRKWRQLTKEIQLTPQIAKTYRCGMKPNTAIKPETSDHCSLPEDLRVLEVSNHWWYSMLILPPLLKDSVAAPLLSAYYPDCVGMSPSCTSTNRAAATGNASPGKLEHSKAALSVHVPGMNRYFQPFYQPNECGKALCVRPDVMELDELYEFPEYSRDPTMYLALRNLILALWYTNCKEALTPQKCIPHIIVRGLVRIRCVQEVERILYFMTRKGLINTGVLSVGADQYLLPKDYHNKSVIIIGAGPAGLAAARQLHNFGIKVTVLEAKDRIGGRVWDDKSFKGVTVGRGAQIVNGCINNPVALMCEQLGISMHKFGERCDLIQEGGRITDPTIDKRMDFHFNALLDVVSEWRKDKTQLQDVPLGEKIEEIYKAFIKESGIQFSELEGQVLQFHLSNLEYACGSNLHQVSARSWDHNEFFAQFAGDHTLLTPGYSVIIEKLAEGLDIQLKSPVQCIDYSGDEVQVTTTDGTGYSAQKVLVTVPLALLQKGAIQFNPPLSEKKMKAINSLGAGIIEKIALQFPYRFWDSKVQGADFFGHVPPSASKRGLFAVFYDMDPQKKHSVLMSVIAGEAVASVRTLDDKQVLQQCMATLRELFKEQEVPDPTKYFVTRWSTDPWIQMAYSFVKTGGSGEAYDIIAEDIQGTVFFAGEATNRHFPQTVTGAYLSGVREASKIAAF


biological target: T1, recombinant hexa-His-tagged LSD2; assay: pull-down; details: not given

| Molecule | binding result |
| --- | --- |
| GST-NP.d2 (NPAC residues 1–252) (domain or fragment, UniProt Q49A26 1-252, looked up) MAAVSLRLGDLVWGKLGRYPPWPGKIVNPPKDLKKPRGKKCFFVKFFGTEDHAWIKVEQLKPYHAHKEEMIKINKGKRFQQAVDAVEEFLRRAKGKDQTSSHNSSDDKNRRNSSEERSRPNSGDEKRKLSLSEGKVKKNMGEGKKRVSSGSSERGSKSPLKRAQEQSPRKRGRPPKDEKDLTIPESSTVKGMMAGPMAAFKWQPTASEPVKDADPHFHHFLLSQTEKPAVCYQAITKKLKICEEETGSTSIQ | binds |
| GST-NP.d3 (NPAC residues 152–252, linker region) (domain or fragment, UniProt Q49A26 152-252, looked up) SERGSKSPLKRAQEQSPRKRGRPPKDEKDLTIPESSTVKGMMAGPMAAFKWQPTASEPVKDADPHFHHFLLSQTEKPAVCYQAITKKLKICEEETGSTSIQ | binds |
| GST-NP.d4 (NPAC residues 152–553) (domain or fragment, UniProt Q49A26 152-553, looked up) SERGSKSPLKRAQEQSPRKRGRPPKDEKDLTIPESSTVKGMMAGPMAAFKWQPTASEPVKDADPHFHHFLLSQTEKPAVCYQAITKKLKICEEETGSTSIQAADSTAVNGSITPTDKKIGFLGLGLMGSGIVSNLLKMGHTVTVWNRTAEKCDLFIQEGARLGRTPAEVVSTCDITFACVSDPKAAKDLVLGPSGVLQGIRPGKCYVDMSTVDADTVTELAQVIVSRGGRFLEAPVSGNQQLSNDGMLVILAAGDRGLYEDCSSCFQAMGKTSFFLGEVGNAAKMMLIVNMVQGSFMATIAEGLTLAQVTGQSQQTLLDILNQGQLASIFLDQKCQNILQGNFKPDFYLKYIQKDLRLAIALGDAVNHPTPMAAAANEVYKRAKALDQSDNDMSAVYRAYIH | binds |
| GST-tagged wild-type NPAC (natural protein, UniProt Q49A26 1-553, looked up) MAAVSLRLGDLVWGKLGRYPPWPGKIVNPPKDLKKPRGKKCFFVKFFGTEDHAWIKVEQLKPYHAHKEEMIKINKGKRFQQAVDAVEEFLRRAKGKDQTSSHNSSDDKNRRNSSEERSRPNSGDEKRKLSLSEGKVKKNMGEGKKRVSSGSSERGSKSPLKRAQEQSPRKRGRPPKDEKDLTIPESSTVKGMMAGPMAAFKWQPTASEPVKDADPHFHHFLLSQTEKPAVCYQAITKKLKICEEETGSTSIQAADSTAVNGSITPTDKKIGFLGLGLMGSGIVSNLLKMGHTVTVWNRTAEKCDLFIQEGARLGRTPAEVVSTCDITFACVSDPKAAKDLVLGPSGVLQGIRPGKCYVDMSTVDADTVTELAQVIVSRGGRFLEAPVSGNQQLSNDGMLVILAAGDRGLYEDCSSCFQAMGKTSFFLGEVGNAAKMMLIVNMVQGSFMATIAEGLTLAQVTGQSQQTLLDILNQGQLASIFLDQKCQNILQGNFKPDFYLKYIQKDLRLAIALGDAVNHPTPMAAAANEVYKRAKALDQSDNDMSAVYRAYIH | binds |
| GST-NP.d8 (NPAC residues 188–252) (domain or fragment, UniProt Q49A26 188-252, looked up) TVKGMMAGPMAAFKWQPTASEPVKDADPHFHHFLLSQTEKPAVCYQAITKKLKICEEETGSTSIQ | binds |

biological target: T2, LSD2; assay: GST pull-down of His-LSD2; type: binding; details: GST pull-down of purified His-LSD2; SDS-PAGE, Coomassie blue staining
Procedure, shortened: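 GST and GST-tagged wild-type or mutant NPAC proteins (linker-region and binding-site mutants) were used to pull down purified His-LSD2. His-LSD2 in input and bound fractions was resolved by SDS-PAGE and stained with Coomassie blue.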

| Molecule | LSD2 binding / interaction |
| --- | --- |
| NP.d7: residues 152–186, containing the AT-hook motif (SERGSKSPLKRAQEQSPRKRGRPPKDEKDLTIPES; also: GST fusion, end not given here) | but not NP.d7 (residues 152–186, containing the AT-hook motif, lane 4), was sufficient for LSD2 interaction |
| NP.d5: dehydrogenase domain, residues 262–553; GST-tagged (protein, left off: GST, end not stated, kept) SITPTDKKIGFLGLGLMGSGIVSNLLKMGHTVTVWNRTAEKCDLFIQEGARLGRTPAEVVSTCDITFACVSDPKAAKDLVLGPSGVLQGIRPGKCYVDMSTVDADTVTELAQVIVSRGGRFLEAPVSGNQQLSNDGMLVILAAGDRGLYEDCSSCFQAMGKTSFFLGEVGNAAKMMLIVNMVQGSFMATIAEGLTLAQVTGQSQQTLLDILNQGQLASIFLDQKCQNILQGNFKPDFYLKYIQKDLRLAIALGDAVNHPTPMAAAANEVYKRAKALDQSDNDMSAVYRAYIH | Neither the PWWP domain (NP.d1) nor the dehydrogenase domain (NP.d5) interacted with LSD2 |
| NP.d2: truncation protein containing the linker region, residues 1–252; GST-tagged (protein, left off: GST, end not stated, kept) MAAVSLRLGDLVWGKLGRYPPWPGKIVNPPKDLKKPRGKKCFFVKFFGTEDHAWIKVEQLKPYHAHKEEMIKINKGKRFQQAVDAVEEFLRRAKGKDQTSSHNSSDDKNRRNSSEERSRPNSGDEKRKLSLSEGKVKKNMGEGKKRVSSGSSERGSKSPLKRAQEQSPRKRGRPPKDEKDLTIPESSTVKGMMAGPMAAFKWQPTASEPVKDADPHFHHFLLSQTEKPAVCYQAITKKLKICEEETGSTSIQ | capable of directly interacting with LSD2; also recorded: did not adversely affect LSD2 binding |
| NP.d1: PWWP domain, residues 1–150; GST-tagged (protein, left off: GST, end not stated, kept) MAAVSLRLGDLVWGKLGRYPPWPGKIVNPPKDLKKPRGKKCFFVKFFGTEDHAWIKVEQLKPYHAHKEEMIKINKGKRFQQAVDAVEEFLRRAKGKDQTSSHNSSDDKNRRNSSEERSRPNSGDEKRKLSLSEGKVKKNMGEGKKRVSSG | Neither the PWWP domain (NP.d1) nor the dehydrogenase domain (NP.d5) interacted with LSD2 |
| NP.d4: truncation protein containing the linker region, residues 152–553; GST-tagged (protein, left off: GST, end not stated, kept) SERGSKSPLKRAQEQSPRKRGRPPKDEKDLTIPESSTVKGMMAGPMAAFKWQPTASEPVKDADPHFHHFLLSQTEKPAVCYQAITKKLKICEEETGSTSIQAADSTAVNGSITPTDKKIGFLGLGLMGSGIVSNLLKMGHTVTVWNRTAEKCDLFIQEGARLGRTPAEVVSTCDITFACVSDPKAAKDLVLGPSGVLQGIRPGKCYVDMSTVDADTVTELAQVIVSRGGRFLEAPVSGNQQLSNDGMLVILAAGDRGLYEDCSSCFQAMGKTSFFLGEVGNAAKMMLIVNMVQGSFMATIAEGLTLAQVTGQSQQTLLDILNQGQLASIFLDQKCQNILQGNFKPDFYLKYIQKDLRLAIALGDAVNHPTPMAAAANEVYKRAKALDQSDNDMSAVYRAYIH | capable of directly interacting with LSD2; also recorded: did not adversely affect LSD2 binding |
| NP.d6: deletion of the linker region (residues 152–252); GST-tagged (protein, left off: GST, end not stated, kept) MAAVSLRLGDLVWGKLGRYPPWPGKIVNPPKDLKKPRGKKCFFVKFFGTEDHAWIKVEQLKPYHAHKEEMIKINKGKRFQQAVDAVEEFLRRAKGKDQTSSHNSSDDKNRRNSSEERSRPNSGDEKRKLSLSEGKVKKNMGEGKKRVSSGSAADSTAVNGSITPTDKKIGFLGLGLMGSGIVSNLLKMGHTVTVWNRTAEKCDLFIQEGARLGRTPAEVVSTCDITFACVSDPKAAKDLVLGPSGVLQGIRPGKCYVDMSTVDADTVTELAQVIVSRGGRFLEAPVSGNQQLSNDGMLVILAAGDRGLYEDCSSCFQAMGKTSFFLGEVGNAAKMMLIVNMVQGSFMATIAEGLTLAQVTGQSQQTLLDILNQGQLASIFLDQKCQNILQGNFKPDFYLKYIQKDLRLAIALGDAVNHPTPMAAAANEVYKRAKALDQSDNDMSAVYRAYIH | abolished NPAC-LSD2 interaction |
| NP.d8: residues 188–252 (protein, left off: GST, end not stated, kept) TVKGMMAGPMAAFKWQPTASEPVKDADPHFHHFLLSQTEKPAVCYQAITKKLKICEEETGSTSIQ | sufficient for LSD2 interaction |
| NP.d9: deletion of amino acids 214–222 from NP.d3 (protein, left off: GST, end not stated, kept) SERGSKSPLKRAQEQSPRKRGRPPKDEKDLTIPESSTVKGMMAGPMAAFKWQPTASEPVKDASQTEKPAVCYQAITKKLKICEEETGSTSIQ | completely abolished LSD2 binding |

biological target: T2, LSD2; assay: H3K4me2 peptide; type: biochemical; details: 50 μM H3K4me2 peptide (1–21), 50 mM Tris-HCl pH 8.5, 50 mM KCl, 5 mM MgCl2, 5% glycerol, 37°C, 30 min; MALDI-TOF MS
Procedure, shortened: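 Purified LSD2, full-length or truncated (residues 51–822), incubated with NPAC-derived peptides or proteins and 50 μM H3K4me2 peptide (residues 1–21, >95% pure by HPLC and MS) in 50 mM Tris-HCl pH 8.5, 50 mM KCl, 5 mM MgCl2, 5% glycerol, 37°C, 30 min. Products desalted on C18 tips; MALDI-TOF MS at constant laser intensity across samples.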

| Molecule | cofactor activity for LSD2 with H3K4me2 peptide (residues 1–21) as substrate |
| --- | --- |
| DPHAHHFLLSQT [NP.M6] | but not the F217A mutant, can stimulate LSD2-mediated demethylation of H3K4me2 peptides; also recorded: These results were further confirmed in demethylation assays using H3K4me2 peptide substrate (residues 1–21) |

Source: paper PMC3625064 (Molecular cell, 2012)
